Experimental data as given in ChEMBL document CHEMBL4190231, “Anti-Cryptococcus Phenalenones and Cyclic Tetrapeptides from Auxarthron pseudauxarthron” (J Nat Prod, 2017).
Values after ≈ are worked out from the molar mass of the structure shown.

Legend:
MDA-MB-453 = test: Cytotoxicity against human MDA-MB-453 cells by Celltiter-Glo assay; type: functional, cell-based
MDA-MB-231 = test: Cytotoxicity against human MDA-MB-231 cells by Celltiter-Glo assay; type: functional, cell-based
How it was run: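 Viability was measured with CellTiter-Glo reagent added 1:1 to well medium. Plates were kept foil-covered and shaken 2 min at room temperature, paused 2 min, then shaken another 2 min. Luminescence was read on a plate reader.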

Cryptococcus neoformans = test: Antifungal activity against Cryptococcus neoformans H99 after 48 hrs by resazurin assay; type: functional; settings: var grubii H99 , read-out: MIC100
How it was run: (§1)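 Broth serial dilution MIC per NCCLS, in 96-well plates with YM medium (1% maltose extract, 0.2% yeast extract, 0.4% agar). Compounds were dissolved in DMSO and diluted in medium, with amphotericin B as positive control. Incubation was at 25 °C, read at 24 h for C. albicans and 48 h for C. neoformans. Read-outs were visual, OD and PrestoBlue resazurin. MIC is the lowest concentration giving 100% inhibition versus untreated growth.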

Candida albicans = test: Antifungal activity against Candida albicans ATCC 10231 after 24 hrs by resazurin assay; type: functional; settings: ATCC 10231, 24 h, read-out: MIC100; how it was run: as §1

Row | MIC (Cryptococcus neoformans) [µg/mL] | MIC (Candida albicans) [µg/mL] | Structure (SMILES) | IC50 (MDA-MB-453) [µM] | IC50 (MDA-MB-231) [µM]
1 | 25.6 (≈ 75.2 µM) | 51.2 (≈ 150 µM) | COc1cc(O)c2c3c(c(O)cc(C)c13)C1=C(C)C(=O)CC1(O)C2=O (configuration not stated) | > 20 | > 20
2 | 6.4 (≈ 17.2 µM) | 6.4 (≈ 17.2 µM) | CCC(=O)C(C)C1(O)C(=O)c2c(O)cc(C)c3c(OC)cc(O)c(c23)C1=O (configuration not stated) | > 20 | > 20
3 | 51.2 (≈ 149 µM) | 51.2 (≈ 149 µM) | COc1cc(O)c2c3c(c(O)cc(C)c13)C(=O)C(O)(CC(C)=O)C2=O (configuration not stated) | > 20 | > 20
4 | 12.8 (≈ 35.7 µM) | 25.6 (≈ 71.4 µM) | CCC(=O)CC1(O)C(=O)c2c(O)cc(C)c3c(OC)cc(O)c(c23)C1=O (configuration not stated) | > 20 | > 20
5 | 3.2 (≈ 8.93 µM) | 3.2 (≈ 8.93 µM) | COc1cc(O)c2c3c(c(O)cc(C)c13)C(=O)C(O)(C(C)C(C)=O)C2=O (configuration not stated) | > 20 | > 20
6 | 0.8 (≈ 0.866 µM) | 0.8 (≈ 0.866 µM) | C[C@@H]1[C@H](O)[C@@H](C)/C=C/C=C/C=C/C=C/C=C/C=C/C=C/[C@H](O[C@@H]2O[C@H](C)[C@@H](O)[C@H](N)[C@@H]2O)C[C@@H]2O[C@](O)(C[C@@H](O)C[C@@H](O)[C@H](O)CC[C@@H](O)C[C@@H](O)CC(=O)O[C@H]1C)C[C@H](O)[C@H]2C(=O)O [AMPHOTERICIN B] |  | 
